Measurements as given in ChEMBL document CHEMBL2375276, “Antibacterial oxazolidinone analogues having a N-hydroxyacetyl-substituted seven-membered [1,2,5]triazepane or [1,2,5]oxadiazepane C-ring unit” (Eur J Med Chem, 2013).
In brackets after ≈: the same amount, converted by molar mass.

What was measured:
Format in all cases: functional
[1] = system: Haemophilus influenzae; test: Antibacterial activity against Haemophilus influenzae SR27914 clinical isolate assessed as growth inhibition by CLSI broth microdilution method
Method in brief: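 MIC by CLSI broth microdilution using Haemophilus test medium.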

[2] = system: Streptococcus pneumoniae; test: Antibacterial activity against Streptococcus pneumoniae SR26207 clinical isolate assessed as growth inhibition by CLSI broth microdilution method
Method in brief: (§1)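 MIC by CLSI broth microdilution in cation-adjusted Mueller-Hinton broth; S. pneumoniae medium supplemented with 5% lysed horse blood.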

[3] = system: Moraxella catarrhalis; test: Antibacterial activity against Moraxella catarrhalis SR26840 clinical isolate assessed as growth inhibition by CLSI broth microdilution method; method in brief: as §1
[4] = system: Enterococcus faecium; test: Antibacterial activity against Enterococcus faecium SR7940 clinical isolate assessed as growth inhibition by CLSI broth microdilution method; method in brief: as §1
[5] = system: Enterococcus faecalis; test: Antibacterial activity against Enterococcus faecalis SR1004 clinical isolate assessed as growth inhibition by CLSI broth microdilution method; method in brief: as §1
[6] = system: Staphylococcus aureus; test: Antibacterial activity against linezolid-resistant Staphylococcus aureus NRS271 assessed as growth inhibition by CLSI broth microdilution method
Method in brief: (§2)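 MIC by CLSI broth microdilution in cation-adjusted Mueller-Hinton broth. Lowest concentration inhibiting growth taken as MIC.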

[7] = system: Staphylococcus aureus; test: Antibacterial activity against Staphylococcus aureus Smith assessed as growth inhibition by CLSI broth microdilution method; method in brief: as §1
[8] = system: Staphylococcus aureus; test: Antibacterial activity against Staphylococcus aureus SR20549 clinical isolate assessed as growth inhibition by CLSI broth microdilution method; method in brief: as §1
[9] = system: Staphylococcus aureus; test: Antibacterial activity against methicillin-resistant Staphylococcus aureus SR3637 infected in JCL/ICR mouse systemic infection model assessed as mortality administered as iv measured over 7 days; conditions: 168 h
Method in brief: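 Five-week-old male JCL/ICR mice (20–25 g), five per group. Infected intraperitoneally with 0.5 or 1.0 mL bacterial suspension (about 100× LD50). Intravenous dosing 1 h post-infection. Mortality followed 7 days; ED50 with 95% confidence limits by logit method.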

[10] = system: Staphylococcus aureus; test: Antibacterial activity against methicillin-resistant Staphylococcus aureus SR3637 assessed as growth inhibition by CLSI broth microdilution method; method in brief: as §2
[11] = system: Staphylococcus aureus; test: Antibacterial activity against methicillin-resistant Staphylococcus aureus SR3637 infected in JCL/ICR mouse systemic infection model assessed as mortality administered as po measured over 7 days; conditions: 168 h
Method in brief: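 Five-week-old male JCL/ICR mice (20–25 g), five per group. Infected intraperitoneally with 0.5 or 1.0 mL bacterial suspension (about 100× LD50). Oral dosing 1 h post-infection. Mortality followed 7 days; ED50 with 95% confidence limits by logit method.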

Structure (SMILES) | MIC [1] [µg/mL] | MIC [2] [µg/mL] | MIC [3] [µg/mL] | MIC [4] [µg/mL] | MIC [5] [µg/mL] | MIC [6] [µg/mL] | MIC [7] [µg/mL] | MIC [8] [µg/mL] | ED50 [9] [mg/kg] | MIC [10] [µg/mL] | ED50 [11] [mg/kg]
O=C(CO)N1CCN(c2ccc(N3C[C@H](CNc4ccon4)OC3=O)cc2F)CCN1 | 32 (≈ 73.7 µM) | 0.5 (≈ 1.15 µM) | 16 (≈ 36.8 µM) | 2 (≈ 4.6 µM) | 2 (≈ 4.6 µM) | 64 (≈ 147 µM) | 2 (≈ 4.6 µM) | 1 (≈ 2.3 µM) |  |  | 
O=C(CO)N1CCN(c2c(F)cc(N3C[C@H](Cn4ccnn4)OC3=O)cc2F)CCN1 | 8 (≈ 18.3 µM) | 0.5 (≈ 1.14 µM) | 4 (≈ 9.14 µM) | 1 (≈ 2.29 µM) | 1 (≈ 2.29 µM) | 16 (≈ 36.6 µM) | 2 (≈ 4.57 µM) | 1 (≈ 2.29 µM) | 1.71 | 1 (≈ 2.29 µM) | 
O=C(CO)N1CCN(c2c(F)cc(N3C[C@H](Cn4ccnn4)OC3=O)cc2F)CCO1 | 16 (≈ 36.5 µM) | 1 (≈ 2.28 µM) | 8 (≈ 18.2 µM) | 2 (≈ 4.56 µM) | 2 (≈ 4.56 µM) | 16 (≈ 36.5 µM) | 2 (≈ 4.56 µM) | 1 (≈ 2.28 µM) |  |  | 
O=C1O[C@@H](Cn2ccnn2)CN1c1cc(F)c(N2CCNOCC2)c(F)c1 | 8 (≈ 21 µM) | 0.5 (≈ 1.31 µM) | 4 (≈ 10.5 µM) | 1 (≈ 2.63 µM) | 2 (≈ 5.26 µM) | 16 (≈ 42.1 µM) | 2 (≈ 5.26 µM) | 1 (≈ 2.63 µM) |  |  | 
O=C(CO)N1CCN(c2c(F)cc(N3C[C@H](CNc4ccon4)OC3=O)cc2F)CCN1 | 16 (≈ 35.4 µM) | 0.125 (≈ 0.276 µM) | 16 (≈ 35.4 µM) | 1 (≈ 2.21 µM) | 0.25 (≈ 0.553 µM) | 8 (≈ 17.7 µM) | 0.5 (≈ 1.11 µM) | 0.5 (≈ 1.11 µM) | 2.18 | 0.5 (≈ 1.11 µM) | 2.83
O=C(CO)N1CCN(c2c(F)cc(N3C[C@H](CNc4ccon4)OC3=O)cc2F)CCO1 | 16 (≈ 35.3 µM) | 0.25 (≈ 0.551 µM) | 4 (≈ 8.82 µM) | 1 (≈ 2.21 µM) | 0.5 (≈ 1.1 µM) | 8 (≈ 17.6 µM) | 0.5 (≈ 1.1 µM) | 0.25 (≈ 0.551 µM) | > 10 | 0.25 (≈ 0.551 µM) | 
O=C1O[C@@H](CNc2ccon2)CN1c1cc(F)c(N2CCNOCC2)c(F)c1 | 16 (≈ 40.5 µM) | 0.125 (≈ 0.316 µM) | 4 (≈ 10.1 µM) | 1 (≈ 2.53 µM) | 0.5 (≈ 1.26 µM) | 16 (≈ 40.5 µM) | 1 (≈ 2.53 µM) | 0.5 (≈ 1.26 µM) |  |  | 
CC(=O)NC[C@H]1CN(c2ccc(N3CCNN(C(=O)CO)CC3)c(F)c2)C(=O)O1 | 16 (≈ 39.1 µM) | 1 (≈ 2.44 µM) | 8 (≈ 19.5 µM) | 4 (≈ 9.77 µM) | 2 (≈ 4.88 µM) | 64 (≈ 156 µM) | 2 (≈ 4.88 µM) | 4 (≈ 9.77 µM) |  |  | 
CC(=O)NC[C@H]1CN(c2cc(F)c(N3CCNN(C(=O)CO)CC3)c(F)c2)C(=O)O1 | 8 (≈ 18.7 µM) | 0.25 (≈ 0.585 µM) | 4 (≈ 9.36 µM) | 4 (≈ 9.36 µM) | 2 (≈ 4.68 µM) | 16 (≈ 37.4 µM) | 1 (≈ 2.34 µM) | 1 (≈ 2.34 µM) |  |  | 
